# Measurements taken from ChEMBL document CHEMBL1138245, “Discovery of N1-(6-chloroimidazo[2,1-b][1,3]thiazole-5-sulfonyl)tryptamine as a potent, selective, and orally active 5-HT(6) receptor agonist” (J Med Chem, 2007).
# Columns and labels:
# [1] = target: 5-hydroxytryptamine receptor 2A (Homo sapiens) (UniProt P28223); assay: Displacement of [125I]DOI from human 5HT2A receptor expressed in CHO cells at 1 uM; format: cell-based
# [2] = target: Beta-2 adrenergic receptor (Homo sapiens) (UniProt P07550); assay: Displacement of radio ligand from beta-2 adrenergic receptor at 10 nM
# [3] = Drug level in Sprague-Dawley rat plasma at 3 mg/kg, ip after 0.25 hr; format: ADME, organism-based; parameters: dose 3 mg/kg, route intraperitoneal
# How it was run: (§1)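 Rats given a single 3 mg/kg ip or 100 mg/kg oral dose; plasma and brain concentrations measured over time to assess brain/plasma ratio.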
# [4] = Drug level in Sprague-Dawley rat plasma at 3 mg/kg, ip after 0.5 hr; format: ADME, organism-based; parameters: dose 3 mg/kg, route intraperitoneal; how it was run: as §1
# [5] = Drug level in Sprague-Dawley rat plasma at 3 mg/kg, ip after 1 hr; format: ADME, organism-based; parameters: dose 3 mg/kg, route intraperitoneal; how it was run: as §1
# [6] = Drug level in Sprague-Dawley rat plasma at 3 mg/kg, ip after 2 hrs; format: ADME, organism-based; parameters: dose 3 mg/kg, route intraperitoneal; how it was run: as §1
# [7] = Drug level in Sprague-Dawley rat plasma at 3 mg/kg, ip after 4 hrs; format: ADME, organism-based; parameters: dose 3 mg/kg, route intraperitoneal; how it was run: as §1
# [8] = Drug level in Sprague-Dawley rat brain at 3 mg/kg, ip after 0.25 hr; format: ADME, organism-based; parameters: dose 3 mg/kg, route intraperitoneal; settings: read-out: Drug uptake; how it was run: as §1
# [9] = Drug level in Sprague-Dawley rat brain at 3 mg/kg, ip after 0.5 hr; format: ADME, organism-based; parameters: dose 3 mg/kg, route intraperitoneal; settings: read-out: Drug uptake; how it was run: as §1
# [10] = Drug level in Sprague-Dawley rat brain at 3 mg/kg, ip after 1 hr; format: ADME, organism-based; parameters: dose 3 mg/kg, route intraperitoneal; settings: read-out: Drug uptake; how it was run: as §1
# [11] = target: 5-hydroxytryptamine receptor 2B (Homo sapiens, UniProt P41595); assay: Inhibition of human 5HT2B receptor expressed in CHO cells; format: cell-based
# [12] = target: 5-hydroxytryptamine receptor 7 (Homo sapiens, UniProt P34969); assay: Displacement of [3H]LSD from human 5HT7 receptor expressed in CHO cells; format: cell-based
# How it was run: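 Human 5-HT₇ clone stably expressed in CHO cells; binding measured by [³H]LSD displacement; Ki determined in triplicate.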
# [13] = target: T1, 5-hydroxytryptamine receptor 3A (Homo sapiens) (UniProt P46098); assay: Inhibition of human 5HT3 receptor expressed in CHO cells at 100 nM; format: cell-based
# T1 sequence (whole entry): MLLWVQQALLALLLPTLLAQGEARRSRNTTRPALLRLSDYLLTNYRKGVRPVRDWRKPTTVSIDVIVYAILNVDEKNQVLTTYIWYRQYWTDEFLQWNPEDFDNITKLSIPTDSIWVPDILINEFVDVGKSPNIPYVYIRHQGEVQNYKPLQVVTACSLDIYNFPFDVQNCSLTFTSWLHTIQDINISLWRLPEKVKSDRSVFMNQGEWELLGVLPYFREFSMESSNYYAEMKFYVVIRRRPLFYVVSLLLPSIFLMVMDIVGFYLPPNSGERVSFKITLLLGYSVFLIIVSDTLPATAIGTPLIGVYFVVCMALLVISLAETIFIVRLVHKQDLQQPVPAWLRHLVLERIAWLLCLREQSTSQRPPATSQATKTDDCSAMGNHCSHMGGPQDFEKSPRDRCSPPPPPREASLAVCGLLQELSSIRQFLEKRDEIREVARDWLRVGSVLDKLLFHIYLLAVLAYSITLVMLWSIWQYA
# [14] = target: 5-hydroxytryptamine receptor 4 (Homo sapiens) (UniProt Q13639); assay: Inhibition of human 5HT4 receptor expressed in CHO cells at 100 nM; format: cell-based
# [15] = target: 5-hydroxytryptamine receptor 5A (Homo sapiens) (UniProt P47898); assay: Inhibition of human 5HT5 receptor expressed in CHO cells at 100 nM; format: cell-based
# [16] = target: 5-hydroxytryptamine receptor 1B (Homo sapiens) (UniProt P28222); assay: Displacement of [3H]5-HT from human 5HT1B receptor expressed in CHO cells at 1 uM; format: cell-based
# [17] = target: 5-hydroxytryptamine receptor 1D (Homo sapiens) (UniProt P28221); assay: Displacement of [3H]5HT from human 5HT1D receptor expressed in CHO cells at 1 uM; format: cell-based
# [18] = target: T2, 5-hydroxytryptamine receptor 1F (Homo sapiens) (UniProt P30939); assay: Displacement of [3H]5-HT from human 5HT1F receptor expressed in CHO cells at 1 uM; format: cell-based
# T2 sequence (whole entry): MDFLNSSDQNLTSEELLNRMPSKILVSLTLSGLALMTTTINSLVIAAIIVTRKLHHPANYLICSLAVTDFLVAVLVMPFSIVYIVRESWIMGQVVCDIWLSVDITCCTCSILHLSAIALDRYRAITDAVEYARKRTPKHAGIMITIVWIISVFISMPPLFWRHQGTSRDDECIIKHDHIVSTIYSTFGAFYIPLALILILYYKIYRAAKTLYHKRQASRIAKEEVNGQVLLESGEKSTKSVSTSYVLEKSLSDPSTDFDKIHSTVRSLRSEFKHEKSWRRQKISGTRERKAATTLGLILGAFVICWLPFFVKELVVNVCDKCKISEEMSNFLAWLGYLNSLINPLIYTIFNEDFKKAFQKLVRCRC
# [19] = Aqueous solubility at pH 3 to […]; format: physicochemical
# [20] = Aqueous solubility at pH 8; format: physicochemical
# [21] = Permeability in parallel artificial membrane; format: ADME; settings: PAMPA; read-out: permeability
# How it was run: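 Parallel artificial membrane permeability assay (PAMPA); permeability reported in cm/s; triplicate determinations, standard error <20%.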
# [22] = Metabolic stability in mouse liver microsomes; format: ADME, Microsome
# [23] = Metabolic stability in rat liver microsomes; format: ADME, Microsome
# [24] = Metabolic stability in dog liver microsomes; format: ADME, Canis lupus familiaris, Microsome
# [25] = Metabolic stability in monkey liver microsomes; format: ADME, Macaca mulatta, Microsome; settings: rhesus monkey
# [26] = Metabolic stability in human liver microsomes; format: ADME, Microsome
# [27] = AUC in rat at 1 mg/kg, iv; format: ADME, organism-based; parameters: dose 1 mg/kg, route intravenous; settings: plasma
# [28] = AUC in rat at 10 mg/kg, po; format: ADME, organism-based; parameters: dose 10 mg/kg, route oral; settings: plasma
# [29] = AUC in dog at 1 mg/kg, iv; format: ADME, organism-based, Canis lupus familiaris; parameters: dose 1 mg/kg, route intravenous; settings: plasma
# [30] = AUC in dog at 5 mg/kg, po; format: ADME, organism-based, Canis lupus familiaris; parameters: dose 5 mg/kg, route oral; settings: plasma
# [31] = Cmax in rat at 10 mg/kg, po; format: ADME, organism-based; parameters: dose 10 mg/kg, route oral; settings: in vivo
# [32] = Cmax in dog at 5 mg/kg, po; format: ADME, organism-based, Canis lupus familiaris; parameters: dose 5 mg/kg, route oral; settings: in vivo
# [33] = Tmax in rat at 10 mg/kg, po; format: ADME, organism-based; parameters: dose 10 mg/kg, route oral; settings: in vivo
# [34] = Tmax in dog at 5 mg/kg, po; format: ADME, organism-based, Canis lupus familiaris; parameters: dose 5 mg/kg, route oral; settings: in vivo
# [35] = Half life in rat at 1 mg/kg, iv; format: ADME, organism-based; parameters: dose 1 mg/kg, route intravenous; settings: in vivo
# 5-hydroxytryptamine receptor 5A (Homo sapiens), sequence (P47898 whole entry): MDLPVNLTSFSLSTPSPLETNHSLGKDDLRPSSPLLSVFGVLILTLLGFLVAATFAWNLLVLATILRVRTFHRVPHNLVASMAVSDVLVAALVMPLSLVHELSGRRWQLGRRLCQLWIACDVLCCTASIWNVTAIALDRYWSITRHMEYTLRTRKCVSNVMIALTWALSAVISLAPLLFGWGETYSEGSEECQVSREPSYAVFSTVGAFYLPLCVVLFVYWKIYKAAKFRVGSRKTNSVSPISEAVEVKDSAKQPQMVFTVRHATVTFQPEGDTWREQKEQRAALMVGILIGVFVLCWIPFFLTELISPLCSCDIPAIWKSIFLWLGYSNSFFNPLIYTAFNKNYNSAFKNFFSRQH
# 5-hydroxytryptamine receptor 1D (Homo sapiens), sequence (P28221 whole entry): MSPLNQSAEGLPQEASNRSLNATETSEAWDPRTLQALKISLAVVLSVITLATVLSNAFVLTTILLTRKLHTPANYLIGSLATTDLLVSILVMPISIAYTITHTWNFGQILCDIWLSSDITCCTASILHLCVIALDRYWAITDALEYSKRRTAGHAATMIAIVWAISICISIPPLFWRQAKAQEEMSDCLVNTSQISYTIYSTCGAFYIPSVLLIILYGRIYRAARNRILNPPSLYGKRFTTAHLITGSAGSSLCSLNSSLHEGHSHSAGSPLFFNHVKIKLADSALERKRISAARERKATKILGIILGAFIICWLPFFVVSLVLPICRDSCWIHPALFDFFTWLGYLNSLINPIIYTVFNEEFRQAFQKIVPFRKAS
# 5-hydroxytryptamine receptor 4 (Homo sapiens), sequence (Q13639 whole entry): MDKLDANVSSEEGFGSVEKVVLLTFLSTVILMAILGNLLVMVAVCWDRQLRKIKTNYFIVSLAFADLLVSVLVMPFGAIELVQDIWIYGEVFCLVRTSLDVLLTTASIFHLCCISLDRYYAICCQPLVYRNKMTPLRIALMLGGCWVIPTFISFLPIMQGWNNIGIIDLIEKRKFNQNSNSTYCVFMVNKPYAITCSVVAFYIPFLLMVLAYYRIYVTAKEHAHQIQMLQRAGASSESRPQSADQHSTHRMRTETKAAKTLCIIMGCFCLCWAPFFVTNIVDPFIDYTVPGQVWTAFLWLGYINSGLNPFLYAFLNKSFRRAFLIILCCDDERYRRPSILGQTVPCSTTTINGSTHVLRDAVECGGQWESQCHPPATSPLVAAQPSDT
# 5-hydroxytryptamine receptor 2A (Homo sapiens), sequence (P28223 whole entry): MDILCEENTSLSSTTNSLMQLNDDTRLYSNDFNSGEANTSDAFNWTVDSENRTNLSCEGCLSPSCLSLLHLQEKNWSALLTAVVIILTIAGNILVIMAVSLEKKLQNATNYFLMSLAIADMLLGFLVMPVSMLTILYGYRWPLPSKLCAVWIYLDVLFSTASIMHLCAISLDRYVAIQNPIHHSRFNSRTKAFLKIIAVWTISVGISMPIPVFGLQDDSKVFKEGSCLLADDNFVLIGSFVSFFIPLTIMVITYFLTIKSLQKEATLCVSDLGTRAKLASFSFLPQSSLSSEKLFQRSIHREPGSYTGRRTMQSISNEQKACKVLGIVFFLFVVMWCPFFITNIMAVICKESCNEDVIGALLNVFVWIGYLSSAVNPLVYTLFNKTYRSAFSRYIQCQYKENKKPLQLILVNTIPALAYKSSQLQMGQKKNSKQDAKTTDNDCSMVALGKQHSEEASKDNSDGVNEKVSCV
# 5-hydroxytryptamine receptor 1B (Homo sapiens), sequence (P28222 whole entry): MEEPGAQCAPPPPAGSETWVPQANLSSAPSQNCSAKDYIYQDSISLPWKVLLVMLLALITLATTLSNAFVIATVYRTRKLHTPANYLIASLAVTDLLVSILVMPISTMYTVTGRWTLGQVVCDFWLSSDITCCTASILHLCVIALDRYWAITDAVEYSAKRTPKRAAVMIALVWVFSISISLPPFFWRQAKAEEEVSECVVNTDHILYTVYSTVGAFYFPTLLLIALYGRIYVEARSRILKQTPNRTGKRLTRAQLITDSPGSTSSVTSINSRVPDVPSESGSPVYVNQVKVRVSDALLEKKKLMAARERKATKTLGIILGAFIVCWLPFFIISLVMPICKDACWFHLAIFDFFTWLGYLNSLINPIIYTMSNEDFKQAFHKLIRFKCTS
# 5-hydroxytryptamine receptor 2B, sequence (P41595 whole entry): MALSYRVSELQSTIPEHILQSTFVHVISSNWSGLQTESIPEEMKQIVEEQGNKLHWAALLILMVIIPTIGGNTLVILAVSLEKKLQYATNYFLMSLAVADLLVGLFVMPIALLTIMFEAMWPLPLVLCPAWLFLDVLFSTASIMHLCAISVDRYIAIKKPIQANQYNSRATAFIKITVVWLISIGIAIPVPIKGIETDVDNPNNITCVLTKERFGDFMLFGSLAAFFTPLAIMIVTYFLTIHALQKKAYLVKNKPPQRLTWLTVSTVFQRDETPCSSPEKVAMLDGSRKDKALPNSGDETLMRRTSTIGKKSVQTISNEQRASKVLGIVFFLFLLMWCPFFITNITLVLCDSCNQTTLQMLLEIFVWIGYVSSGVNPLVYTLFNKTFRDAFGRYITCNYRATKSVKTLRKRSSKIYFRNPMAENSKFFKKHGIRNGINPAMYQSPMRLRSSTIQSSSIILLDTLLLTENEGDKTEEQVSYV
# 5-hydroxytryptamine receptor 7, sequence (P34969 whole entry): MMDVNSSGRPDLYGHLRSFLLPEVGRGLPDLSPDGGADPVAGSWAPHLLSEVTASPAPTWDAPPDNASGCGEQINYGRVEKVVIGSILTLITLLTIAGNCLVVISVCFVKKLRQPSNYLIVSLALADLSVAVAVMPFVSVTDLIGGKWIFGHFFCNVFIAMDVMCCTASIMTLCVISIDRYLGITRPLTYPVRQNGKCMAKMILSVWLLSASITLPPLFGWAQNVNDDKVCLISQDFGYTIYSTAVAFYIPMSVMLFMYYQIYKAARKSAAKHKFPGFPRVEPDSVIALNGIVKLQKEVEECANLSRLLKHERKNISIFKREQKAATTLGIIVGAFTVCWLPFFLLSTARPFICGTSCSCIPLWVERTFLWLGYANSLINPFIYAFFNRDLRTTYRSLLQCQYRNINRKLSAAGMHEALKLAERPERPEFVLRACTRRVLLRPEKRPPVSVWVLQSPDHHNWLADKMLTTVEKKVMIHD
# Beta-2 adrenergic receptor (Homo sapiens), sequence (P07550 whole entry, looked up): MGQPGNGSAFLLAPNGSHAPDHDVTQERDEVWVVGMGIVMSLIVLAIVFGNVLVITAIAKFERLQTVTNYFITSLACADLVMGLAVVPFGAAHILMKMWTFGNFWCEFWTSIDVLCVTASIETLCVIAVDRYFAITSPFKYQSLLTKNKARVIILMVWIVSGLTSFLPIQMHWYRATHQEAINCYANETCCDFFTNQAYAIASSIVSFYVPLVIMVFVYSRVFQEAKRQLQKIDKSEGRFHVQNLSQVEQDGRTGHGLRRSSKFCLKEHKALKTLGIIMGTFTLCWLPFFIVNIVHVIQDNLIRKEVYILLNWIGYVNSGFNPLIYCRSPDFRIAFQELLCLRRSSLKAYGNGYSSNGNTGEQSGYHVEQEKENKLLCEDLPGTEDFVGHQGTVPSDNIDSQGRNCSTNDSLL
smiles,measurement,setting,value
NCCc1cn(S(=O)(=O)c2c(Cl)nc3sccn23)c2ccccc12,Activity,[1],25%
same,Activity,[2],< 50%
same,concentration at 0.25 h,[3],0.0913 µg/mL
same,concentration at 0.5 h,[4],0.066 µg/mL
same,concentration at 1 h,[5],0.021 µg/mL
same,concentration at 2 h,[6],0.0032 µg/mL
same,concentration at 4 h,[7],0.0043 µg/mL
same,concentration at 0.25 h,[8],0.0084 µg/mL
same,concentration at 0.5 h,[9],0.0115 µg/mL
same,concentration at 1 h,[10],0.0142 µg/mL
same,Ki,[11],0.458 µM
same,Ki,[12],0.679 µM
same,inhibition,[13],< 50%
same,inhibition,[14],< 50%
same,inhibition,[15],< 50%
same,Activity,[16],36%
same,Activity,[17],21%
same,Activity,[18],40%
same,solubility,[19],> 10 mg/mL
same,solubility,[20],0.24 mg/mL
same,Papp,[21],136 nm/s
same,half-life,[22],> 1 h
same,half-life,[23],8 min
same,half-life,[24],0.433 h
same,half-life,[25],6.4 min
same,half-life,[26],> 1 h
same,AUC,[27],0.14 µg·h/mL
same,AUC,[28],0.19 µg·h/mL
same,AUC,[29],0.52 µg·h/mL
same,AUC,[30],1.43 µg·h/mL
same,Cmax,[31],0.049 µg/mL
same,Cmax,[32],0.13 µg/mL
same,Tmax,[33],1.7 h
same,Tmax,[34],2.3 h
same,half-life,[35],5.4 h
